This is a sample that favours compounds with a hit; in the whole collection about 4.5% have one here.
UPR XBP1 act: activators of adaptive arm of unfolded protein response (XBP1) | AID 463104 | activation, % at 20 µM | 330,000 compounds, 0.33% hits | CHO-XBP1 luciferase reporter, IRE1-XBP1 UPR activation, luminescence; percent of tunicamycin response, DMSO as zero;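 active = versus positive control, 20 µM dose yields 30% or more activation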;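 also: 100% = tunicamycin at 10 µg/mL and 0% = DMSO only wells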
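Material: IRE1-XBP1 luciferase reporter CHO line / Quantity: one thousand reporter cells per well / Buffer or medium: F12 with 10% serum / Compound: 20 µM single concentration, DMSO 1% / Times: 6 h treatment, 37 °C / Detection: Steady-Glo luciferase glow luminescence, 10 min after reagent addition / Benchmarks: tunicamycin high, DMSO low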
PfM18AAP inh-1: PfM18AAP enzyme inhibition | recombinant PfM18AAP, H-Glu-NHMec fluorogenic cleavage | inhibition, % at 7.35 µM | 290,000 compounds, 1.2% hits | AID 1822;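 active = inhibition above the campaign mean inhibition over all tested compounds plus 3 SD, cut at about 28% in these data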;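 also: 0% = plate median of test compound wells and 100% = 2 mM ZnCl2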
UPR CHOP act: activators of apoptotic arm of unfolded protein response (CHOP); CHO-CHOP luciferase reporter, UPR activation, luminescence; percent of tunicamycin response over DMSO baseline; activation, % at 10 µM; AID 449763; 330,000 compounds, 0.34% hits;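 active = at 10 µM dose, activation of 40% or more, normalized to positive control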;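 also: 100% = tunicamycin at 10 µg/mL and 0% = DMSO alone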
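Assay system: CHO cells with stable CHOP pathway luciferase reporter; Buffer or medium: F12 plus 10% serum; Times: 16-18 h cell attachment, then 6 h compound exposure, 37 °C; Signal: luciferase luminescence; Read-out basis: percent activation relative to tunicamycin control; Control set: tunicamycin high control, DMSO low control.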
HCV NS3 hel inh: blocks Hepatitis C virus NS3 helicase unwinding | NS3 helicase DNA unwinding, Cy5 molecular beacon fluorescence | inhibition, % at 10.9 µM | 290,000 compounds, 0.56% hits | AID 1800;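 active = inhibition above the mean of all tested compounds plus 3 SD, set per campaign, cut at about 35% in these data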;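 also: 0% = DMSO wells and 100% = thioflavine S control wells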
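System: Hepatitis C virus NS3 helicase domain fragment enzyme | Reagent: Annealed dual-labelled DNA beacon duplex, ATP-started | Compound dosing: 10.9 µM single point, 0.8% DMSO | Incubation: 1 h reaction at 25 °C, ATP-initiated | Technique: Cy5 fluorescence | Evaluation: Percent inhibition from t60/t0 fluorescence ratio | Benchmarks: Low DMSO, high thioflavine S at 110 µM | Replication: Singlicate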
p97 ATPase inh: blocks human p97 ATPase activity. recombinant p97 ATPase, Kinase-Glo ATP luminescence, 3 h. inhibition, % at 8 µM. 220,000 compounds, 0.42% hits; in the data active = inhibition above about 15%;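 also: 0% = DMSO vehicle and 100% = wells lacking enzyme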
CHOP inhibitor: inhibitors of CHOP induction in ER stress response; CHO-K1 CHOP-promoter luciferase, tunicamycin-induced, 15-18 h; inhibition, % at 10 µM; 220,000 compounds, 3.8% hits; AID 2732;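 active = compounds that reduced the stress-induced luciferase reporter signal by more than about 70% of percent inhibition, limit read from the data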;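 also: 0% = tunicamycin plus vehicle and 100% = wells without tunicamycin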
PfM18AAP inh-2: confirmation of Plasmodium falciparum M18 aspartyl aminopeptidase inhibitors | shares compounds with PfM18AAP inh-1 | recombinant PfM18AAP, H-Glu-NHMec fluorogenic cleavage | inhibition, % at 7.35 µM | 2,400 compounds, 28% hits | AID 2170;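 active = mean inhibition over replicate wells above the hit cutoff set for the earlier primary screen, cut at about 29% in these data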;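 also: 0% = median of test compound wells and 100% = 2 mM ZnCl2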
CTSL1 counter: Cathepsin L (human) inhibition, confirmation. shares compounds with PfM18AAP inh-1. purified cathepsin L1, Z-Leu-Arg-MCA fluorescence. inhibition, % at 5.96 µM. 2,400 tested, under 10 active;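 active = average inhibition across replicates above the hit cutoff set in the earlier primary screen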;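 also: 0% = median of test compound wells and 100% = Z-Phe-Ala-diazomethylketone 1 µM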
Target sequence (P07711 whole entry, looked up): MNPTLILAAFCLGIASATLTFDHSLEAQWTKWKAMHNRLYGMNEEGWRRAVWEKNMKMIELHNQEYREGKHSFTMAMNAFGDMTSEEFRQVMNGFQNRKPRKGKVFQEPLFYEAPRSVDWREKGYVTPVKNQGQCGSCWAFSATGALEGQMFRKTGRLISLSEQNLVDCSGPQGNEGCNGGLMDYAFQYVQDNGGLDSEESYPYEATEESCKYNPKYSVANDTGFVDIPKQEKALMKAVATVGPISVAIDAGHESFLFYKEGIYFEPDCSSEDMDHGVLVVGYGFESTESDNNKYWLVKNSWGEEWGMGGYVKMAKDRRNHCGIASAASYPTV
Starred values were filed as active, the others as inactive; / = no result shown.

SMILES	UPR XBP1 act	PfM18AAP inh-1	UPR CHOP act	HCV NS3 hel inh	p97 ATPase inh	CHOP inhibitor	PfM18AAP inh-2	CTSL1 counter
CCOC(=O)NNc1ccc(C(F)(F)F)cn1	0	56*	0	-9	-2	-2	35*	-5
COc1ccc(CCNCC(=O)Nc2ccccc2C(F)(F)F)cc1	-3	-8	6	0	-3	1	/	/
O=C(NNc1cccc(Cl)n1)Nc1ccccc1F	-2	53*	1	1	2	9	41*	0
COc1ccc(-n2c(O)c(/C=C3\C=Nc4ccccc43)c(=O)[nH]c2=O)cc1	-5	32*	-1	31	/	/	0	-2
Cc1cccc(Nc2nc(N)nc(CN3CCN(c4ccccc4F)CC3)n2)c1	0	-7	0	-34	-9	/	/	/
C/C(=N/NC(=O)c1cc(O)c(O)c(O)c1)c1ccc([N+](=O)[O-])cc1	/	50*	/	20	7	-20	12	2
O=C(CSc1nnc(-c2cccc(F)c2)o1)Nc1nncs1	3	50*	3	4	3	-10	-32	-3
CN(CC(=O)Nn1cnnc1)S(=O)(=O)c1ccccc1	0	32*	0	3	2	2	20	-5
Cc1ccc(Cn2nnc3c(=O)[nH]c(C4CCCN(S(=O)(=O)c5ccccc5)C4)nc32)cc1 (configuration not stated)	0	-6	0	0	-1	29	/	/
CC(C)C(OC(=O)c1cccs1)C(=O)NCc1ccco1 (configuration not stated)	-2	-2	-2	9	2	35	/	/
Cc1cc(CNC(=O)c2ccc3c(c2)OCO3)c2ccccc2n1	3	33*	0	-3	6	11	10	-3
CCSc1nnc(NC(=O)CCN2C(=O)C3CCCCC3C2=O)s1 (configuration not stated)	-2	/	5	/	/	/	/	/
O=S(=O)(Nc1ncn[nH]1)c1ccc2ccccc2c1	-1	51*	3	-8	-5	7	41*	-2
COc1ccc(S(=O)(=O)NCC(=O)O)cc1C(=O)NC1CCCCC1	0	-8	-2	-1	6	17	/	/
Cc1c(NC(=O)CC2NC(=O)NC2=O)c(=O)n(-c2ccccc2)n1C (configuration not stated)	-1	1	1	6	0	13	/	/
CC1Cc2cc(/C(O)=C3/C(=O)C(=O)N(CCN4CCOCC4)C3c3ccc([N+](=O)[O-])cc3)ccc2O1 (configuration not stated)	-2	33*	-1	6	/	/	-22	-10
C/C(=N\Nc1ncc(Cl)cc1Cl)c1ccc(N2CCOCC2)cc1	3	52*	2	6	5	33	5	1
N#CC1=C(N)C2=CCCC[C@H]2[C@H](c2ccccc2)C1(C#N)C#N	-4	18	-2	14	-5	-13	/	/
O=C1NCCCC2c3c(cc(Br)c(O)c3Br)OC12N1CCCCC1 (configuration not stated)	-1	51*	1	-5	2	34	-93	3
O=C(Nc1ccc(Cl)c(Cl)c1)Nn1cnnc1	-3	76*	3	-12	/	/	71*	-1
O=C(N/N=C/c1sc(=O)[nH]c1-[n+]1ccc2ccccc2c1)c1ccccc1[O-]	-1	32*	-1	25	/	/	-20	3
CCn1ncc([N+](=O)[O-])c1C(=O)N1CCc2ccccc2C1	4	1	2	-5	/	/	/	/
O=C(O)c1ccc(S(=O)(=O)c2ccc3c(c2)C(=O)N(c2ccc(O)cc2)C3=O)cc1	-1	33*	-1	-3	8	-20	-49	-1
COC(=O)c1ccc(N2CCN(C)CC2)c(NC(=O)c2cccs2)c1	-3	11	-1	7	/	/	/	/
CCC1CCC2(CC1)NNC(=S)NN2	1	35*	0	-4	4	4	39*	0
SMILES	UPR XBP1 act	PfM18AAP inh-1	UPR CHOP act	HCV NS3 hel inh	p97 ATPase inh	CHOP inhibitor	PfM18AAP inh-2	CTSL1 counter
O=c1[nH]c(CN2CCc3ccccc3C2)nc2ccccc12	-3	2	-1	-8	7	-1	/	/
COc1ccccc1-n1c(CNC(=O)c2cccs2)n[nH]c1=S	-2	36*	2	0	-4	3	-11	-7
CC(=O)ONC(=Nc1ccccc1)c1nonc1N	-2	36*	-1	14	2	19	-6	-46
O=C(O)c1ccccc1C(=O)NC1Cc2ccccc2C1	-1	0	3	-10	7	2	/	/
CCOc1ccc(-n2c(SC)nc3c(c2=O)SCC3)cc1	0	-6	3	10	0	37	/	/
CCCCOc1ccc(/C=c2\sc3ncnn3c2=O)cc1	-2	76*	2	13	-1	-1	4	-1
CC(=O)C1=C(C)Nc2cc(C(F)(F)F)ccc2S1	-1	36*	1	-4	6	56	-4	-1
Oc1ccc(/C=C/c2cc(O)cc(O)c2)cc1	-1	59*	3	-5	12	24	59*	0
Cc1cccc(NC(=O)[C@H](Cc2ccccc2)NC(=O)[C@@H]2Cc3ccccc3CN2)c1	-1	0	2	-15	/	/	/	/
CC(=O)N(Cc1ccccc1)c1nc(-c2ccccc2)cs1	-4	4	1	-5	3	26	/	/
O=C(CN1CCN(c2ccc(O)cc2)CC1)N1CCc2ccccc21	-2	42*	2	3	/	/	1	4
CCOC(=O)C1=C(CS(=O)(=O)c2ccc(F)cc2)NC(=O)NC1c1ccc(O)c(O)c1 (configuration not stated)	-3	79*	-1	2	/	/	62*	-9
COc1ccccc1NS(=O)(=O)c1cccc(C(=O)NCC(c2ccc(F)cc2)N2CCOCC2)c1 (configuration not stated)	0	/	0	/	/	/	/	/

Compound activity as filed in PubChem.
